Assay results pooled from the literature.
Each line is one published result; the experiments were not run side by side. Values after ≈ are worked out from the molar mass of the structure shown.

| Compound | target or system | assay | test system | setting | quantity | result |
| --- | --- | --- | --- | --- | --- | --- |
| CC(=O)ON=C1C=CC(=C(C#N)c2ccccc2)C=C1 | HDF-1 | cell growth or viability, MTT |  | 48 h | IC50 | 24.9 µg/mL |
| CC(C)(C#Cc1ccc(-c2ccc(Cl)c3c(NS(C)(=O)=O)nn(CC(F)(F)F)c23)c([C@H](CC2CC2)NC(=O)Cn2nc(C(F)(F)F)c3c2C(F)(F)[C@@H]2C[C@H]32)n1)S(C)(=O)=O | Human immunodeficiency virus 1 | viral replication, inhibitor |  |  | EC50 | 0.0009 µM |
| O=c1[nH]ncc(NN=Cc2cn(-c3ccccc3)nc2-c2ccccc2)c1Cl | CCRF-CEM | cell growth or viability |  | 48 h | CC50 | 4.78 µM |
| Cc1nc(Nc2ncc(C(=O)Nc3c(C)cccc3Cl)s2)cc(N2CC[C@H](O)C2)n1 | SU-DHL-5 | cell growth or viability, ATP luminescence |  | 10 µM, 72 h | inhibition | 98% |
| NNC(=O)c1ccncc1 | Mycobacterium marinum | microbial growth |  |  | MIC90 | 40 µM (≈ 5.49 µg/mL) |
| CCOC(=O)c1c(NCCO)c2c([nH]c1=O)CCC2 | Human immunodeficiency virus 1 | viral replication, inhibitor | IIIB | 72 h | EC50 | > 100 µM |
| [NH2][Pt]([NH2])([Cl])[Cl] | HCC4006 | cell growth or viability, MTT |  | 48 h | IC50 | 182 µM |
| C=CCNc1c2c([nH]c(=O)c1C(=O)OCC)CCC2 | Human immunodeficiency virus 1 | viral replication, inhibitor | IIIB | 72 h | EC50 | > 100 µM |
| CC(C)(C#Cc1ccc(-c2ccc(Cl)c3c(NS(C)(=O)=O)nn(CC(F)(F)F)c23)c([C@H](CC2CCCCC2)NC(=O)Cn2nc(C(F)(F)F)c3c2C(F)(F)[C@H]2C[C@@H]32)n1)S(C)(=O)=O | Human immunodeficiency virus 1 | viral replication, inhibitor |  |  | EC50 | 0.0007 µM |
| O=[N+]([O-])c1cn2c(n1)OC[C@@H](OCc1ccc(OC(F)(F)F)cc1)C2 | Mycobacterium marinum | microbial growth |  |  | MIC90 | 50 µM (≈ 18 µg/mL) |
| C=CCCCNc1c2c([nH]c(=O)c1C(=O)OCC)CCC2 | Human immunodeficiency virus 1 | viral replication, inhibitor | IIIB | 72 h | EC50 | 45.4 µM |
| CC(C)(C#Cc1ccc(-c2ccc(Cl)c3c(NS(C)(=O)=O)nn(CC(F)(F)F)c23)c([C@@H](CC2CCCC2)NC(=O)Cn2nc(C(F)(F)F)c3c2C(F)(F)[C@H]2C[C@@H]32)n1)S(C)(=O)=O | Human immunodeficiency virus 1 | viral replication, inhibitor |  |  | EC50 | 0.0123 µM |
| Cc1ccc(-c2nn(-c3ccccc3)cc2C=Nc2c(N)nc(S)nc2O)cc1 | CCRF-CEM | cell growth or viability |  | 48 h | CC50 | < 20 µM |
| CCOC(=O)c1c(NCCCN)c2c([nH]c1=O)CCC2 | Human immunodeficiency virus 1 | viral replication, inhibitor | IIIB | 72 h | EC50 | > 100 µM |
